Experimental data from ChEMBL document CHEMBL4130503, “Discovery of novel diarylpyrazolylquinoline derivatives as potent anti-dengue virus agents” (Eur J Med Chem, 2017).
pIC50: −log10 of the molar value. Activity calls are given as the source filed them. The calls are words filed in the database; no cut-off is given here.

Key:
dengue virus type 4 = experiment: Antiviral activity against Fluc-tagged DENV4 infected in human HuH7 cells after 3 days by luciferase reporter gene assay; type: functional, organism-based; conditions: Huh-7, 72 h
dengue virus type 3 = experiment: Antiviral activity against Fluc-tagged DENV3 infected in human HuH7 cells after 3 days by luciferase reporter gene assay; type: functional, organism-based; conditions: Huh-7, 72 h
dengue virus type 1 = experiment: Antiviral activity against Fluc-tagged DENV1 infected in human HuH7 cells after 3 days by luciferase reporter gene assay; type: functional, organism-based; conditions: Huh-7, 72 h
[1] = Cytotoxicity against human HuH7 cells assessed as cell viability at 20 uM after 3 days by XTT method relative to control; type: cell-based, Huh-7; conditions: read-out: Activity
In short: (§1)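 Uninfected Huh-7 cells were seeded at 5 × 10^3 cells/well in maintenance medium. They were exposed to compound at 20 or 200 µM, diluted into medium from 10 mM DMSO stocks, with 0.1% DMSO as control. Incubation was 3 days at 37 °C in humidified 5% CO2. Viability was read by XTT, run in parallel with the antiviral assays.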

dengue virus type 2 [2] = experiment: Antiviral activity against Fluc-tagged DENV2 strain 16681 infected in human HuH7 cells assessed as reduction in viral replication by measuring NS5 gene expression at 0.5 to 5 uM after 3 days by RT-qPCR assay; type: functional, organism-based; conditions: Thailand/16681/84
In short: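 DENV-2 (16681) replicating Huh-7 cells exposed to 0.5, 1, 2.5 and 5 µM for 3 days; 0.1% DMSO mock. Total RNA analysed by RT-qPCR with NS5-targeted primers, normalised to cellular GAPDH mRNA; means ± SD of triplicate experiments.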

dengue virus type 2 [3] = experiment: Antiviral activity against DENV2 strain 16681 infected in ICR suckling mouse assessed as protection against mouse death at 1 to 5 mg/kg, ip treated on day 1,3 and 5 post infection measured daily for 6 days; type: functional, organism-based; conditions: Thailand/16681/84
In short: (§2)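 Six-day-old ICR suckling mice, n = 5/group, given 2.5 × 10^5 pfu DENV-2 intracerebrally, then 1, 5, 10 or 20 mg/kg intraperitoneally at 1, 3 and 5 dpi. Controls were DENV plus ip saline, and 60 °C heat-inactivated DENV (mock). Survival, clinical score (paralysis, anorexia, asthenia) and body weight were recorded daily for 6 days.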

dengue virus type 2 [4] = experiment: Potency index, ratio of ribavirin IC50 to compound IC50 for antiviral activity against Fluc-tagged DENV2 strain 16681 infected in human HuH7 cells; type: functional, Thailand/16681/84
dengue virus type 2 [5] = experiment: Antiviral activity against Fluc-tagged DENV2 strain 16681 infected in human HuH7 cells assessed as reduction in viral replication by measuring NS2B protein expression at 0.5 to 5 uM after 3 days by immunoblot analysis; type: functional, organism-based; conditions: Thailand/16681/84
In short: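 DENV-2 (16681) replicating Huh-7 cells treated with 0.5, 1, 2.5 and 5 µM for 3 days; 0.1% DMSO mock. Whole-cell lysates immunoblotted overnight with rabbit polyclonal anti-NS2B (1:3000); GAPDH (1:10000) as loading control.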

[6] = Cytotoxicity against human HuH7 cells assessed as growth inhibition after 3 days by XTT method; type: cell-based, Huh-7
In short: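 Uninfected Huh-7 cells were seeded at 5 × 10^3 cells/well and treated for 3 days at 37 °C in humidified 5% CO2. Viability was read by XTT against a 0.1% DMSO control. CC50 was taken as the concentration giving 50% growth inhibition.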

dengue virus type 2 [7] = experiment: Antiviral activity against Fluc-tagged DENV2 strain 16681 infected in human HuH7 cells assessed as inhibition of viral replication at 1 uM after 3 days by luciferase reporter gene assay relative to control; type: functional; conditions: Thailand/16681/84, Huh-7, 72 h
In short: (§3)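 Huh-7-DV-Fluc cells seeded at 2 × 10^4 per well, exposed to 1 or 10 µM for 3 days against a 0.1% DMSO control. Firefly luciferase activity (Bright-Glo) read as DENV-2 replication; percent inhibition relative to control.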

dengue virus type 2 [8] = experiment: Antiviral activity against Fluc-tagged DENV2 strain 16681 infected in human HuH7 cells after 3 days by luciferase reporter gene assay; type: functional, organism-based; conditions: Thailand/16681/84, Huh-7, 72 h
dengue virus type 2 [9] = experiment: Antiviral activity against DENV2 strain 16681 infected in ICR suckling mouse assessed as protection against asthenia at 1 to 5 mg/kg, ip treated on day 1,3 and 5 post infection measured daily for 6 days; type: functional, organism-based; conditions: Thailand/16681/84; in short: as §2
dengue virus type 2 [10] = experiment: Antiviral activity against DENV2 strain 16681 infected in ICR suckling mouse assessed as protection against anorexia at 1 to 5 mg/kg, ip treated on day 1,3 and 5 post infection measured daily for 6 days; type: functional, organism-based; conditions: Thailand/16681/84; in short: as §2
dengue virus type 2 [11] = experiment: Antiviral activity against Fluc-tagged DENV2 strain 16681 infected in human HuH7 cells assessed as inhibition of viral replication at 10 uM after 3 days by luciferase reporter gene assay relative to control; type: functional; conditions: Thailand/16681/84, Huh-7, 72 h; in short: as §3
dengue virus type 2 [12] = experiment: Antiviral activity against DENV2 strain 16681 infected in ICR suckling mouse assessed as protection against paralysis at 1 to 5 mg/kg, ip treated on day 1,3 and 5 post infection measured daily for 6 days; type: functional, organism-based; conditions: Thailand/16681/84; in short: as §2
[13] = Cytotoxicity against human HuH7 cells assessed as cell viability at 200 uM after 3 days by XTT method relative to control; type: cell-based, Huh-7; conditions: read-out: Activity; in short: as §1
[14] = Selectivity index, ratio of CC50 for human HuH7 cells to IC50 for Fluc-tagged DENV2 strain 16681 infected in human HuH7 cells; type: toxicity, cell-based; conditions: read-out: Ratio CC50/IC50
In short: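 SI is calculated as CC50/IC50. CC50 is 50% growth inhibition of uninfected Huh-7 cells by XTT after 3 days. IC50 is 50% inhibition of DENV-2 replication in Huh-7-DV-Fluc replicon cells (2 × 10^4 cells/well), measured by firefly luciferase after 3 days of treatment with a 0.1% DMSO control.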

Structure (SMILES)	viability at 72 h, 20 µM [1] [%]	inhibition at 1 µM (dengue virus type 2 [7]) [%]	inhibition at 10 µM (dengue virus type 2 [11]) [%]	viability at 72 h, 200 µM [13] [%]	further results
COc1ccc(-c2cc(-c3ccc4cc(F)ccc4n3)n(-c3ccc(S(N)(=O)=O)cc3)n2)cc1	83.7	59	85.3	89.5	pIC50 (dengue virus type 4): 5.81; pIC50 (dengue virus type 3): 6.14; pIC50 (dengue virus type 1): 5.92; Activity (dengue virus type 2 [2]): Active; Activity (dengue virus type 2 [3]): Active; Ratio IC50 (dengue virus type 2 [4]): 10; Activity (dengue virus type 2 [5]): Active; CC50 at 72 h [6]: > 200000 nM; pIC50 (dengue virus type 2 [8]): 6.09; Activity (dengue virus type 2 [9]): Active; Activity (dengue virus type 2 [10]): Active; Activity (dengue virus type 2 [12]): Active; selectivity ratio [14]: > 247
COc1ccc(-c2cc(-c3ccc4cc(F)ccc4n3)n(-c3ccccc3)n2)cc1	104	5.31	8.09	98.9	
COc1ccc(-n2nc(-c3ccc(F)cc3)cc2-c2ccc3cc(F)ccc3n2)cc1	89.1	6.12	15.8	52.5	
COc1ccc(-c2cc(-c3ccc4cc(F)ccc4n3)nn2-c2ccccc2)cc1	95.6	4.14	7.15	93.7	
COc1ccc(-c2cc(-c3ccc4cc(F)ccc4n3)n(-c3ccc(OC)cc3)n2)cc1	95.8	46.9	65.7	98.4	Ratio IC50 (dengue virus type 2 [4]): 10; CC50 at 72 h [6]: > 200000 nM; pIC50 (dengue virus type 2 [8]): 5.96; selectivity ratio [14]: > 183
NC(=O)c1ncn([C@@H]2O[C@H](CO)[C@@H](O)[C@H]2O)n1 [RIBAVIRIN]		10.1	32.5	26.8	selectivity ratio [14]: 4.47
Fc1ccc2nc(-c3cc(-c4ccccc4)nn3-c3ccccc3)ccc2c1	126	3.02	5.13	98.3	
Fc1ccc(-c2cc(-c3ccc4cc(F)ccc4n3)n(-c3ccc(F)cc3)n2)cc1	95.3	8.91	22.4	86.5	
NS(=O)(=O)c1ccc(-n2nc(-c3ccc(F)cc3)cc2-c2ccc3cc(F)ccc3n2)cc1	91.1	5.71	12.8	43	
Fc1ccc(-c2cc(-c3ccc4cc(F)ccc4n3)nn2-c2ccccc2)cc1	88.3	3.58	6.14	89.7	
NS(=O)(=O)c1ccc(-n2nc(-c3ccccc3)cc2-c2ccc3cc(F)ccc3n2)cc1	89.2	4.52	11.8	83.6	
Fc1ccc2nc(-c3cc(-c4ccccc4)n(-c4ccccc4)n3)ccc2c1	124	5.21	15.3	115	
COc1ccc(-n2nc(-c3ccccc3)cc2-c2ccc3cc(F)ccc3n2)cc1	116	7.81	20.7	97.3	
Fc1ccc(-c2cc(-c3ccc4cc(F)ccc4n3)n(-c3ccccc3)n2)cc1	88.1	11.2	25.4	87.5	
COc1ccc(-c2cc(-c3ccc4cc(F)ccc4n3)n(-c3ccc(F)cc3)n2)cc1	98.8	41.4	55.3	95.4	Ratio IC50 (dengue virus type 2 [4]): 10; CC50 at 72 h [6]: > 200000 nM; pIC50 (dengue virus type 2 [8]): 5.87; selectivity ratio [14]: > 147
Fc1ccc(-n2nc(-c3ccccc3)cc2-c2ccc3cc(F)ccc3n2)cc1	97.8	4.36	8.31	91.6	
